Measurements taken from ChEMBL document CHEMBL2346643, “Semisynthetic studies identify mitochondria poisons from botanical dietary supplements--geranyloxycoumarins from Aegle marmelos” (Bioorg Med Chem, 2013).
pIC50: −log10 of the molar value. Calls of active or inactive are those of the source. No cut-off for these calls is given here.

Legend:
[1] = tested on: T47D; test: Inhibition of mitochondrial ETC complex 1 in human T47D cells assessed as inhibition of oxygen consumption after 5 to 10 mins by Clarke-type electrode analysis; type: cell-based
Method in brief: (§1)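 For acute exposure, intact T47D cells received compound at 3, 10 or 30 μM for 5–10 min. Oxygen consumption was then measured with a Clarke-type electrode, with rotenone at 1–100 nM as control. Results are % inhibition of the untreated rate, averaged over two independent experiments with deviation from the average.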

[2] = tested on: T47D; test: Antiproliferative activity against human T47D cells at 1 to 10 uM after 48 hrs by SRB assay; type: functional, cell-based
Method in brief: (§2)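 T47D or MDA-MB-231 breast tumor cells were exposed to 1, 3, 10 and 30 μM for 48 h or 144 h (6 d). For the 6 d exposure, medium was replaced after 3 days with fresh medium containing compound. Stocks were 4 mM in 2-propanol, with final solvent below 0.75%. Viability was measured by sulforhodamine B and expressed as % inhibition of the untreated control: [1−(OD treated/OD control)]×100.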

[3] = biological target: Mitochondrial complex I (NADH dehydrogenase); test: Inhibition of mitochondrial ETC complex 1 in human T47D cells assessed as inhibition of 1,10-phenanthroline-induced HIF1 activation incubated for 30 mins prior to 1,10-phenanthroline-challenge measured after 16 hrs by luciferase reporter assay; type: cell-based
Method in brief: (§3)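 pHRE-luc reporter transfected T47D cells were exposed for 16 h to hypoxia (1% O2) or to chemical hypoxia (10 μM 1,10-phenanthroline) in the presence of compound. The highest concentration tested was 30 μM. Luciferase signal was expressed as % inhibition of the induced control. IC50 and 95% CI came from one representative concentration-response experiment run in triplicate. Cycloheximide at 10 μM served as control.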

[4] = tested on: T47D; test: Inhibition of mitochondrial ETC complex 1 in human T47D cells assessed as inhibition of oxygen consumption at 30 uM after 5 to 10 mins by Clarke-type electrode analysis; type: cell-based; method in brief: as §1
[5] = tested on: MDA-MB-231; test: Antiproliferative activity against human MDA-MB-231 cells at 1 to 10 uM after 48 hrs by SRB assay; type: functional, cell-based; method in brief: as §2
[6] = biological target: Mitochondrial complex I (NADH dehydrogenase); test: Inhibition of mitochondrial ETC complex 1 in human T47D cells assessed as inhibition of 1% O2-induced HIF1 activation incubated for 30 mins prior to 1% O2-challenge measured after 16 hrs by luciferase reporter assay; type: cell-based; method in brief: as §3
[7] = tested on: T47D; test: Inhibition of mitochondrial ETC complex 2 in human digitonin-permeabalized T47D cells assessed as inhibition of succinate-initiated respiration at 10 uM after 2 hrs by Clarke-type electrode analysis; type: cell-based
Method in brief: (§4)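 T47D cells were pretreated for 2 h with 10 μM compound (rotenone control 0.01 μM), then detached, washed and permeabilized with digitonin. Substrates and inhibitors were added in sequence while O2 uptake was followed by Clarke electrode. Respiration was started with malate/pyruvate (complex I) or succinate (complex II). Antimycin A then blocked complex III, and TMPD/ascorbate re-initiated respiration via complex IV. Rates were normalized to the untreated control.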

[8] = tested on: T47D; test: Inhibition of mitochondrial ETC complex 1 in human T47D cells assessed as inhibition of oxygen consumption at 10 uM after 10 mins by Clarke-type electrode analysis; type: cell-based; method in brief: as §1
[9] = tested on: T47D; test: Inhibition of mitochondrial ETC complex 4 in human digitonin-permeabalized T47D cells assessed as inhibition of ascorbate/TMPD-initiated respiration at 10 uM after 2 hrs by Clarke-type electrode analysis in presence of antimycin A; type: cell-based; method in brief: as §4
[10] = tested on: T47D; test: Inhibition of mitochondrial ETC complex 1 in human T47D cells assessed as inhibition of oxygen consumption at 10 uM after 2 hrs by Clarke-type electrode analysis; type: cell-based
Method in brief: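 T47D cells were pretreated with 10 μM compound, or 0.01 μM rotenone, for 2 h. Cells were then detached and washed, and the oxygen consumption rate was measured with a Clarke-type electrode. Results are % inhibition relative to untreated controls.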

[11] = tested on: T47D; test: Inhibition of mitochondrial ETC complex 1 in human digitonin-permeabalized T47D cells assessed as inhibition of malate/pyruvate-initiated respiration at 10 uM after 2 hrs by Clarke-type electrode analysis; type: cell-based; method in brief: as §4
[12] = tested on: T47D; test: Inhibition of mitochondrial ETC complex 2 in human digitonin-permeabalized T47D cells assessed as inhibition of succinate-initiated respiration at 30 uM after 2 hrs by Clarke-type electrode analysis; type: cell-based
[13] = tested on: T47D; test: Inhibition of mitochondrial ETC complex 1 in human digitonin-permeabalized T47D cells assessed as inhibition of malate/pyruvate-initiated respiration at 30 uM after 2 hrs by Clarke-type electrode analysis in presence of succinate; type: cell-based
[14] = tested on: T47D; test: Inhibition of mitochondrial ETC complex 1 in human digitonin-permeabalized T47D cells assessed as inhibition of malate/pyruvate-initiated respiration at 30 uM after 2 hrs by Clarke-type electrode analysis; type: cell-based
[15] = tested on: T47D; test: Inhibition of mitochondrial ETC complex 4 in human digitonin-permeabalized T47D cells assessed as inhibition of ascorbate/TMPD-initiated respiration at 30 uM after 2 hrs by Clarke-type electrode analysis in presence of antimycin A; type: cell-based
[16] = tested on: T47D; test: Inhibition of mitochondrial ETC complex 1 in human digitonin-permeabalized T47D cells assessed as inhibition of malate/pyruvate-initiated respiration at 0.01 uM after 2 hrs by Clarke-type electrode analysis; type: cell-based
Method in brief: (§5)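 After 2 h pretreatment (rotenone 0.01 μM; test agents 10 μM), cells were detached and permeabilised with digitonin. Additions made in sequence: malate/pyruvate (complex I) or succinate (complex II), antimycin A to block complex III, then TMPD/ascorbate (complex IV) to restart respiration. Clark-electrode O2 consumption slopes were normalised to untreated control.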

[17] = tested on: T47D; test: Inhibition of mitochondrial ETC complex 1 in human T47D cells assessed as inhibition of oxygen consumption at 0.01 uM after 2 hrs by Clarke-type electrode analysis; type: cell-based
Method in brief: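 T47D cells treated 2 h in culture dishes with compound (10 μM; rotenone 0.01 μM), then detached and washed. O2 consumption measured with a Clark-type electrode. Value is % inhibition versus untreated control.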

[18] = tested on: T47D; test: Inhibition of mitochondrial ETC complex 2 in human digitonin-permeabalized T47D cells assessed as inhibition of succinate-initiated respiration at 0.01 uM after 2 hrs by Clarke-type electrode analysis; type: cell-based; method in brief: as §5
[19] = tested on: T47D; test: Inhibition of mitochondrial ETC complex 1 in human T47D cells assessed as inhibition of oxygen consumption at 0.01 uM after 10 mins by Clarke-type electrode analysis; type: cell-based
Method in brief: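 Intact T47D cells; O2 consumption read on a Clark-type electrode after acute (5–10 min) compound exposure. Value is % inhibition of O2 consumption rate versus untreated control. Rotenone reference tested at 1, 10 and 100 nM. Mean of two independent experiments.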

[20] = tested on: T47D; test: Inhibition of mitochondrial ETC complex 4 in human digitonin-permeabalized T47D cells assessed as inhibition of ascorbate/TMPD-initiated respiration at 0.01 uM after 2 hrs by Clarke-type electrode analysis in presence of antimycin A; type: cell-based; method in brief: as §5
[21] = tested on: T47D; test: Antiproliferative activity against human T47D cells at 10 uM after 48 hrs by SRB assay; type: functional, cell-based
Method in brief: (§6)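 Cells exposed 48 h to compounds at 1, 3, 10 and 30 μM (pure compounds from 4 mM 2-propanol stocks, final solvent <0.75%). Viability read by sulforhodamine B staining. Value is % inhibition versus untreated control, [1-(OD treated/OD control)]×100. Cycloheximide 10 μM and rotenone 1 and 10 nM served as controls.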

[22] = tested on: MDA-MB-231; test: Antiproliferative activity against human MDA-MB-231 cells at 10 uM after 48 hrs by SRB assay; type: functional, cell-based; method in brief: as §6
[23] = tested on: MDA-MB-231; test: Antiproliferative activity against human MDA-MB-231 cells at 1 to 30 uM after 144 hrs by SRB assay; type: functional, cell-based; method in brief: as §2
[24] = tested on: T47D; test: Antiproliferative activity against human T47D cells at 1 to 30 uM after 144 hrs by SRB assay; type: functional, cell-based; method in brief: as §2
[25] = tested on: T47D; test: Antiproliferative activity against human T47D cells at 30 uM after 48 hrs by SRB assay; type: functional, cell-based; method in brief: as §2
[26] = tested on: MDA-MB-231; test: Antiproliferative activity against human MDA-MB-231 cells at 30 uM after 48 hrs by SRB assay; type: functional, cell-based; method in brief: as §2

SMILES | inhibition [1] | Activity [2] | pIC50 [3] | inhibition [4] | Activity [5] | pIC50 [6] | also measured
COC(C)(C)[C@H](O)CC/C(C)=C/COc1ccc2ccc(=O)oc2c1 | Dose-dependent effect | Active | < 4.52 | 30% | Active | 4.71 | 
C=C(C)[C@H](O)CC/C(C)=C/COc1ccc2ccc(=O)oc2c1 | Dose-dependent effect | Active | 4.66 | 30% | Active | 4.98 | inhibition [7]: 16%; inhibition [8]: 27%; inhibition [9]: inactive; inhibition [10]: 31%; inhibition [11]: 16%
C/C(=C\COc1ccc2ccc(=O)oc2c1)CC[C@@H](O)C(C)(C)Cl | Dose-dependent effect | Active | 4.95 | 30% | Active | 4.78 | inhibition [12]: inactive; inhibition [13]: inactive; inhibition [14]: Active; inhibition [15]: inactive
COc1cc2ccc(=O)oc2cc1OC/C=C(\C)CCC=C(C)C | Dose-dependent effect | Active | 4.62 | 30% | Active | 4.76 | 
C=C(C)[C@H]1Cc2c(ccc3c2O[C@@H]2COc4cc(OC)c(OC)cc4[C@@H]2C3=O)O1 |  |  |  |  |  |  | inhibition [16]: 75%; inhibition [17]: 68%; inhibition [18]: 18%; inhibition [19]: 21%; inhibition [20]: inactive
C[C@@H]1C[C@@H]([C@H](O)CC2CC(=O)NC(=O)C2)C(=O)[C@@H](C)C1 |  |  |  |  |  |  | Activity [21]: Active; Activity [22]: Active
COc1cc(C[C@H]2CO[C@H](c3ccc(O)c(OC)c3)[C@H]2COC(=O)CC(C)C)ccc1O [(+)-9'-ISOVALEROXYLARICIRESINOL] |  |  | 5.31 | inactive |  | 5.04 | 
CC(C)=CCC/C(C)=C/COc1ccc2ccc(=O)oc2c1 [AURAPTENE] | Dose-dependent effect | Active | 4.73 | 30% | Active | 4.99 | inhibition [12]: inactive; inhibition [13]: inactive; inhibition [14]: Active; inhibition [15]: inactive
CC(C)=CCOc1ccc(CCNC(=O)/C=C/c2ccccc2)cc1 [DEHYDROMARMELINE] |  |  | < 4.52 | 70% |  | 4.82 | inhibition [12]: inactive; inhibition [13]: inactive; inhibition [14]: Active; inhibition [15]: inactive
CCCCC/C=C\C/C=C\CCCCCCCC(=O)O[C@H](CC/C(C)=C/COc1ccc2ccc(=O)oc2c1)C(C)(C)O [R-(+)-MARMIN-6'-LINOLEATE] |  | Active | 5.63 | 25% | Active | 6.04 | inhibition [7]: 41%; Activity [23]: Active; Activity [24]: Active; inhibition [8]: 6%; inhibition [9]: inactive; inhibition [10]: 62%; inhibition [11]: 68%
CCCCCCCC(=O)O[C@H](CC/C(C)=C/COc1ccc2ccc(=O)oc2c1)C(C)(C)O [R-(+)-MARMIN-6'-OCTANOATE] | Dose-dependent effect | Active | 5.43 | 30% | Active | 5.51 | Activity [23]: Active; Activity [24]: Active; inhibition [8]: 28%; Activity [25]: Active; inhibition [9]: inactive; inhibition [10]: 39%; Activity [26]: Active
CCCCCCCCCCCCCCCC(=O)O[C@H](CC/C(C)=C/COc1ccc2ccc(=O)oc2c1)C(C)(C)O [R-(+)-MARMIN-6'-PALMITATE] |  | Active | < 4.52 | 20% | Active | < 4.52 | 
CCCCCCCCCCC(=O)O[C@H](CC/C(C)=C/COc1ccc2ccc(=O)oc2c1)C(C)(C)O [R-(+)-MARMIN-6'-UNDECANOATE] | Dose-dependent effect | Active | 5.44 | 30% | Active | 6.06 | Activity [23]: Active; Activity [24]: Active; Activity [25]: Active; Activity [26]: Active
C/C(=C\COc1ccc2ccc(=O)oc2c1)CC[C@@H](O)C(C)(C)O [R-(+)-MARMIN] |  | Active | < 4.52 | 20% | Active | < 4.52 | 
